# Results published in ChEMBL document CHEMBL3271936, “Biologically oriented organic sulfur chemistry. 14. Antiinflammatory properties of some aryl sulfides, sulfoxides, and sulfones” (J Med Chem, 1976).
# Active and inactive are the calls of the source. No cut-off for these calls is given here.
# Columns and labels:
# [1] = test system: Rattus norvegicus; assay: Antiinflammatory activity in Holtzman rat assessed as inhibition of UV radiation-induced erythema at 50 mg/kg, po relative to control; assay type: functional; conditions: Holtzmann
# [2] = test system: Rattus norvegicus; assay: Antiinflammatory activity in Holtzman rat assessed as inhibition of carrageenan-induced paw edema at 50 mg/kg, po administered at 0.5 and 2.5 hrs prior to carrageenan-challenge relative to control; assay type: functional; conditions: Holtzmann
# Procedure, shortened: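 Carrageenan paw-edema assay in male or female Holtzman rats (180–190 g), five per group. Compound given orally at 50 mg/kg twice, at 2.5 h and 0.5 h before carrageenan injection into the hind paw. Inhibition of edema is expressed as percent versus controls.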
# [3] = test system: Mus musculus; assay: Toxicity in mouse assessed as mortality at >= 0.3 g/kg, ip; assay type: organism-based; conditions: in vivo, 300 mg/kg
# Procedure, shortened: (§1)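 Mice dosed intraperitoneally at two dose levels, three animals per compound (rarely two). The approximate lethal range was taken as survival at the lower dose and death at the higher, in g/kg. Dose brackets were 0.1–0.3, 0.3–1.0, and >1.0.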
# [4] = test system: Mus musculus; assay: Antiinflammatory activity in mouse assessed as inhibition of carrageenan-induced edema at 30 mg/kg relative to control; assay type: functional
# [5] = test system: Rattus norvegicus; assay: Antiinflammatory activity in Holtzman rat assessed as inhibition of UV radiation-induced erythema at 25 mg/kg, po relative to control; assay type: functional; conditions: Holtzmann
# [6] = test system: Mus musculus; assay: Toxicity in mouse assessed as mortality up to 0.3 g/kg, ip; assay type: organism-based; conditions: in vivo, 300 mg/kg; procedure, shortened: as §1
# [7] = test system: Rattus norvegicus; assay: Antiinflammatory activity in Holtzman rat assessed as inhibition of carrageenan-induced paw edema at 35 mg/kg, po relative to control; assay type: functional; conditions: Holtzmann
# [8] = test system: Rattus norvegicus; assay: Antiinflammatory activity in specific pathogen-free Alderley Park 1 rat assessed as inhibition of adjuvant-induced swelling at 25 mg/kg/day, po treated for 2 days prior to adjuvant-challenge followed by compound administration for 18 days; assay type: functional, organism-based
# Procedure, shortened: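 Adjuvant arthritis assay in rats. Oral dosing at 25 mg/kg per day begins 2 days before adjuvant and continues 18 days after it, for 20 days in total.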
# [9] = test system: Rattus norvegicus; assay: Antiinflammatory activity in po dosed Holtzman rat assessed as inhibition of UV radiation-induced erythema; assay type: functional; conditions: Holtzmann
SMILES,inhibition in vivo at 50 mg/kg [1],inhibition in vivo at 50 mg/kg [2],Activity [3],other results
Cc1cccc(Sc2ccccc2C(=O)O)c1C,26%,15%,Toxic,
NCCSSc1ccccc1C(=O)O,,,,inhibition in vivo at 30 mg/kg [4]: 40%
O=C(O)c1ccccc1S(=O)(=O)c1ccccc1,0%,15%,Toxic,
Cc1cccc(S(=O)(=O)c2ccccc2C(=O)O)c1C,27%,0%,Toxic,
O=C(O)c1ccccc1[S+]([O-])c1ccccc1 (configuration not stated),0%,19%,Toxic,
Cc1cccc([S+]([O-])c2ccccc2C(=O)O)c1C (configuration not stated),0%,15%,,
O=C(O)c1ccccc1Sc1cccc(C(F)(F)F)c1,43%,18%,,inhibition in vivo at 25 mg/kg [5]: 0%; Activity [6]: Non-toxic
O=C(O)c1ccccc1S(=O)(=O)c1cccc(C(F)(F)F)c1,23%,,Toxic,inhibition in vivo at 35 mg/kg [7]: 6%
O=C(O)Cc1ccccc1Sc1ccccc1,51%,23%,Toxic,inhibition [8]: inactive
CC(C(=O)O)c1ccccc1[S+]([O-])c1ccccc1 (configuration not stated),7%,8%,,
O=C(O)Cc1ccccc1[S+]([O-])c1ccccc1 (configuration not stated),23%,30%,Toxic,inhibition [8]: inactive
CC(=O)Oc1ccccc1C(=O)O [ASPIRIN],50%,< 20%,,
O=C(O)c1ccccc1[S+]([O-])c1cccc(C(F)(F)F)c1 (configuration not stated),2%,4%,Toxic,
CC(C(=O)O)c1ccccc1Sc1ccccc1 (configuration not stated),33%,14%,Toxic,
CCCCC1C(=O)N(c2ccccc2)N(c2ccccc2)C1=O [PHENYLBUTAZONE],,50%,,ED50 [9]: 5 mg/kg
